In ChEMBL document CHEMBL1159049, “Novel small molecule bradykinin B1 receptor antagonists. Part 3: hydroxyurea derivatives” (Bioorg Med Chem Lett, 2010):
≈ marks a conversion by molar mass, not a printed value. Values belong to the molecule of their own block, whether it stands above or below them.

What was measured:
[1] = Half life in Wistar rat at 1 mg/kg, iv […]; format: ADME, organism-based; conditions: in vivo
Outline: (§1)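 Male Wistar rats dosed at 1 mg/kg iv (group 1) and 1 mg/kg po (group 2). Plasma aliquots precipitated with methanol containing a structural analogue as internal standard, then analyzed by HPLC-MS/MS for time/concentration values. PK parameters (terminal t1/2, CL, F) derived from these profiles.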

[2] = Clearance in Wistar rat at 1 mg/kg, iv […]; format: ADME, organism-based; conditions: in vivo; outline: as §1
B1 bradykinin receptor = molecular target: T1, B1 bradykinin receptor (Homo sapiens, UniProt P46663); assay: Antagonist activity at bradykinin B1 receptor in human IMR90 cells assessed as inhibition of des-Arg-bradykinin-mediated calcium mobilization; format: functional, cell-based, IMR-90; conditions: in the assay text read “des-Arg-kallidin-mediated” for “des-Arg-bradykinin-mediated”
T1 sequence (P46663 whole entry): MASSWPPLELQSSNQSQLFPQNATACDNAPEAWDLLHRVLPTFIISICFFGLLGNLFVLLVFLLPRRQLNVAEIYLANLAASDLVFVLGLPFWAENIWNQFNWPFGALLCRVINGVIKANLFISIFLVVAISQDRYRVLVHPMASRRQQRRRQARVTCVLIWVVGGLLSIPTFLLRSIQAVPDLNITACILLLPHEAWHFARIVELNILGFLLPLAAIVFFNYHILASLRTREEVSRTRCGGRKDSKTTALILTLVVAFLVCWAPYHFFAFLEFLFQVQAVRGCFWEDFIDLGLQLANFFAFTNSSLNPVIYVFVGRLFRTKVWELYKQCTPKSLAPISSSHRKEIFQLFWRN
Outline: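 Human lung fibroblast IMR-90 cells pretreated with IL-1 beta; B1 receptor functional activity read as inhibition of DAKD-mediated calcium mobilization (CAM assay). Values are the numerical average of at least two experiments.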

[3] = Oral bioavailability in Wistar rat at 1 mg/kg; format: ADME, organism-based; conditions: in vivo; outline: as §1
[4] = Aqueous Solubility in PBS buffer; format: physicochemical
[5] = Apparent permeability from apical to basolateral side of human Caco-2 cell; format: ADME, cell-based
Outline: (§2)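 Bidirectional permeability through Caco-2 cell monolayers; Papp measured apical-to-basolateral and basolateral-to-apical, with efflux ratio taken as B–A over A–B.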

Caco-2 = assay: Ratio of permeability from basolateral to apical side to apical to basolateral side in human Caco-2 cells; format: ADME, cell-based; outline: as §2
[6] = Apparent permeability from basolateral to apical side of human Caco-2 cell; format: ADME, cell-based; outline: as §2
[7] = Metabolic stability in human liver microsomes after 1 hr; format: ADME, Microsome; conditions: read-out: Stability
Outline: (§3)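 Incubation with human or rat liver microsomes for 1 h; percent parent remaining reported.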

[8] = Compound remaining in PBS buffer after 5 days; format: physicochemical; conditions: read-out: Stability
Outline: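 Chemical stability: compound incubated in PBS buffer at 50 °C for 5 days; percent remaining determined.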

Hepatocyte = assay: Cytotoxicity against human hepatocytes; format: cell-based
Outline: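 Cell viability in plateable cryopreserved human hepatocytes exposed to a range of concentrations up to 100 µM for 24 h at 37 °C; resazurin substrate, resorufin product detected by fluorimetry.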

[9] = Metabolic stability in rat liver microsomes after 1 hr; format: ADME, Microsome; conditions: read-out: Stability; outline: as §3
Homo sapiens = organism: Homo sapiens; assay: Protein binding in human plasma; conditions: read-out: PPB (converted)

SMILES: CCN(O)C(=O)NCc1ncc(-c2cc(Cl)cc(F)c2-c2nnn(C)n2)cc1F
IC50 (B1 bradykinin receptor): 4.6 nM

SMILES: Cc1nc(-c2c(F)cc(Cl)cc2-c2cnc([C@@H](C)NC(=O)N(C)O)c(C)c2)no1
IC50 (B1 bradykinin receptor): 3.6 nM

SMILES: Cc1nc(-c2c(F)cc(Cl)cc2-c2ccc(CNC(=O)N(C)O)c(F)c2)no1
IC50 (B1 bradykinin receptor): 32 nM

SMILES: Cc1nc(-c2c(F)cccc2-c2cnc([C@@H](C)NC(=O)N(C)O)c(F)c2)no1
IC50 (B1 bradykinin receptor): 31 nM

SMILES: Cc1nc(-c2c(F)cc(Cl)cc2-c2ccc(CNC(=O)N(C)O)cc2)no1
IC50 (B1 bradykinin receptor): > 100 nM

SMILES: Cn1nnc(-c2c(F)cc(Cl)cc2-c2cnc(CNC(=O)N(O)C3CCC(F)(F)CC3)c(F)c2)n1
half-life [1]: 47 min | solubility [4]: 39 µM (≈ 20 µg/mL) | clearance [2]: 13 mL/min/kg | Papp A→B [5]: 24 ×10⁻⁶ cm/s | Ratio (Caco-2): < 3 | IC50 (B1 bradykinin receptor): 0.19 nM | Papp B→A [6]: 43 ×10⁻⁶ cm/s | remaining at 1 h [7]: 61% | remaining at 120 h [8]: > 99% | Activity (Hepatocyte): Non-toxic | remaining at 1 h [9]: 84% | bioavailability [3]: 78% | fraction unbound (Homo sapiens): 0.013

SMILES: Cc1nc(-c2c(F)cc(Cl)cc2-c2cnc(CNC(=O)N(C)O)c(F)c2)no1
IC50 (B1 bradykinin receptor): 17 nM

SMILES: Cn1nnc(-c2c(F)cc(Cl)cc2-c2cnc(CNC(=O)NO)c(F)c2)n1
IC50 (B1 bradykinin receptor): 59 nM

SMILES: Cn1nnc(-c2c(F)cc(Cl)cc2-c2cnc(CNC(=O)N(O)C3CCCCC3)c(F)c2)n1
IC50 (B1 bradykinin receptor): 3.9 nM

SMILES: CC(C)N(O)C(=O)NCc1ncc(-c2cc(Cl)cc(F)c2-c2nnn(C)n2)cc1F
IC50 (B1 bradykinin receptor): 1 nM

SMILES: Cn1nnc(-c2c(F)cc(Cl)cc2-c2cnc(CNC(=O)N(O)C(C)(C)C)c(F)c2)n1
IC50 (B1 bradykinin receptor): 1.4 nM

More lines, in order of falling IC50 (B1 bradykinin receptor), values ahead:

IC50 (B1 bradykinin receptor): 17 nM
SMILES: CN(O)C(=O)NCc1ncc(-c2cc(Cl)cc(F)c2-c2nnn(C)n2)cc1F

IC50 (B1 bradykinin receptor): 2.3 nM
SMILES: Cc1nc(-c2c(Cl)cc(Cl)cc2-c2cnc([C@@H](C)NC(=O)N(C)O)c(F)c2)no1

half-life [1]: 12 min | clearance [2]: 58 mL/min/kg | IC50 (B1 bradykinin receptor): 1.2 nM | bioavailability [3]: 8%
SMILES: Cc1nc(-c2c(F)cc(Cl)cc2-c2cnc([C@@H](C)NC(=O)N(C)O)c(F)c2)no1

IC50 (B1 bradykinin receptor): 0.8 nM
SMILES: Cn1nnc(-c2c(F)cc(Cl)cc2-c2cnc(CNC(=O)N(O)C3CCCC3)c(F)c2)n1

half-life [1]: 80 min | clearance [2]: 8 mL/min/kg | IC50 (B1 bradykinin receptor): 0.5 nM | bioavailability [3]: 86%
SMILES: Cn1nnc(-c2c(F)cc(Cl)cc2-c2cnc(CNC(=O)N(O)C(CF)CF)c(F)c2)n1
